According to ChEMBL document CHEMBL3992558, “Benzimidazole inhibitors from the Niclosamide chemotype inhibit Wnt/β-catenin signaling with selectivity over effects on ATP homeostasis” (Bioorg Med Chem, 2017):
Active and inactive are the calls of the source. The rule behind the calls is not given here.

How the values were obtained:
Homo sapiens [1] = organism: Homo sapiens; experiment: Inhibition of Wnt/beta-catenin signaling in human U2OS cells expressing GFP-fused Fzd1 assessed as GFP-Fzd1 internalization by measuring number of punctate formed at 12.5 uM after 6 hrs by confocal microscopic method; format: cell-based
Outline: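 U2OS cells stably expressing Frizzled1-GFP were plated in confocal dishes for 24 h, then treated with 12.5 μM compound in DMSO or DMSO for 6 h at 37°C and fixed in 4% paraformaldehyde. Confocal images (488-nm excitation) were read twice, blinded, and punctate was scored versus control on a 0–5 scale (0, 1, 3, 5).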

HCT-116 [2] = experiment: Effect on ATP homeostasis in human HCT116 cells assessed as reduction in ATP level after 3 hrs in absence of glucose by ATP bioluminescent assay; format: ADME, cell-based; conditions: for IC50: Homo sapiens, HCT-116, 3 h; for Activity: human, hct-116, 3 h
Outline: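 HCT-116 cells attached overnight on poly-D-lysine plates in McCoy's 5A/10% FBS, then switched to glucose-free DMEM with 2mM sodium pyruvate and 2mM L-glutamine containing compound (0.1% final DMSO). After 3 h at 37°C, 5% CO2, cells were lysed in Somatic Cell ATP Releasing Reagent and ATP was read by luciferase bioluminescence, normalized to DMSO control.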

[3] = (§1) Inhibition of Wnt/beta-catenin signaling (unknown origin) expressed in HEK293 cells assessed as inhibition of Wnt3A-stimulated beta-catenin response transcription after 6 hrs by TOPflash dual luciferase reporter gene assay; format: cell-based; conditions: Homo sapiens, HEK293, 6 h
Outline: (§2)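 HEK293 cells stably carrying p8xTOPFlash and Renilla pRL-TK were seeded at confluency and given Wnt-3A conditioned medium (from L Wnt-3A cells) containing compound, 0.04–10 μM, or DMSO for 6 h. Lysates were read by dual-luciferase assay. The DMSO/Wnt3A signal was set as 100%, and curves were fit (mean ± SEM, n ≥ 3). Percent inhibition at 10 μM was reported where no IC50 could be fitted.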

Homo sapiens [4] = organism: Homo sapiens; experiment: Inhibition of Wnt/beta-catenin signaling (unknown origin) expressed in HEK293 cells assessed as inhibition of Wnt3A-stimulated beta-catenin response transcription at 10 uM after 6 hrs by TOPflash dual luciferase reporter gene assay relative to control; format: cell-based; outline: as §2
HCT-116 [5] = experiment: Effect on ATP homeostasis in human HCT116 cells assessed as reduction in ATP level at 2 uM after 3 hrs in glucose supplemented media by ATP bioluminescent assay; conditions: hct-116, 3 h
HEK293 (Homo sapiens) = experiment: Effect on ATP homeostasis in human HEK293 cells assessed as reduction in ATP level after 3 hrs in absence of glucose by ATP bioluminescent assay; conditions: HEK293, 3 h
Homo sapiens [6] = organism: Homo sapiens; experiment: Inhibition of Wnt/beta-catenin signaling in human HCT116 cells assessed as downregulation of cytosolic Axin2 protein expression at 5 uM after 18 hrs by Western blot method; format: cell-based
Outline: (§3)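 HCT-116 (McCoy's 5A) or SW480 (MEM) cells, each with 10% FBS, were grown 48 h on poly-D-lysine-coated wells to 60–80% confluency. Fresh medium with compound or DMSO (0.1% final) was added for 18 h. Cytosolic fractions (β-catenin, Axin2) were isolated with hypotonic buffer, or whole cells were lysed in Laemmli buffer (c-Myc, Cyclin D1, Survivin). Immunoblots used β-actin as loading control.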

Homo sapiens [7] = organism: Homo sapiens; experiment: Inhibition of Wnt/beta-catenin signaling in human SW480 cells assessed as downregulation of survivin protein expression at 5 uM after 18 hrs by Western blot method; format: cell-based; outline: as §3
Homo sapiens [8] = organism: Homo sapiens; experiment: Inhibition of Wnt/beta-catenin signaling in human SW480 cells assessed as downregulation of cytosolic beta-catenin protein expression at 5 uM after 18 hrs by Western blot method; format: cell-based; outline: as §3
HCT-116 [9] = experiment: Effect on ATP homeostasis in human HCT116 cells assessed as reduction in ATP level at 0.5 to 2 uM after 3 hrs in glucose supplemented media by ATP bioluminescent assay; format: ADME, cell-based; conditions: hct-116, 3 h
Outline: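 HCT-116 cells attached overnight on poly-D-lysine plates, then treated 3 h at 37°C in DMEM with 2mM sodium pyruvate, 2mM L-glutamine and 5mM glucose (0.1% final DMSO). ATP was read by luciferase bioluminescence after lysis with Somatic Cell ATP Releasing Reagent, normalized to DMSO control.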

Homo sapiens [10] = organism: Homo sapiens; experiment: Inhibition of Wnt/beta-catenin signaling in human HCT116 cells assessed as downregulation of survivin protein expression at 5 uM after 18 hrs by Western blot method; format: cell-based; outline: as §3
Homo sapiens [11] = organism: Homo sapiens; experiment: Inhibition of Wnt/beta-catenin signaling in human SW480 cells assessed as downregulation of Cyclin D1 protein expression at 5 uM after 18 hrs by Western blot method; format: cell-based; outline: as §3
Homo sapiens [12] = organism: Homo sapiens; experiment: Inhibition of Wnt/beta-catenin signaling (unknown origin) expressed in HEK293 cells assessed as inhibition of Wnt3A-stimulated beta-catenin response transcription at 0.16 uM after 6 hrs by TOPflash dual luciferase reporter gene assay relative to control; format: cell-based
Outline: (§4)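 TOPFlash/Renilla stable HEK293 cells were split from the same batch as parallel ATP assay plates, attached overnight, then treated 6 h with compound in Wnt-3A conditioned medium. Dual-luciferase read-out was taken relative to the DMSO control. Three separate experiments used different cell batches.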

HCT-116 [13] = experiment: Effect on ATP homeostasis in human HCT116 cells assessed as reduction in ATP level at 0.16 uM after 3 hrs in absence of glucose by ATP bioluminescent assay; format: ADME, cell-based; set-up: scale not given: the % may be the effect or the level left; conditions: hct-116, 3 h
Homo sapiens [14] = organism: Homo sapiens; experiment: Inhibition of Wnt/beta-catenin signaling in human HCT116 cells assessed as downregulation of c-Myc protein expression at 5 uM after 18 hrs by Western blot method; format: cell-based; outline: as §3
Homo sapiens [15] = organism: Homo sapiens; experiment: Inhibition of Wnt/beta-catenin signaling in human HCT116 cells assessed as downregulation of Cyclin D1 protein expression at 5 uM after 18 hrs by Western blot method; format: cell-based; outline: as §3
Homo sapiens [16] = organism: Homo sapiens; experiment: as §1; format: cell-based; outline: as §2
Homo sapiens [17] = organism: Homo sapiens; experiment: Inhibition of Wnt/beta-catenin signaling in human SW480 cells assessed as downregulation of cytosolic Axin2 protein expression at 5 uM after 18 hrs by Western blot method; format: cell-based; outline: as §3
Homo sapiens [18] = organism: Homo sapiens; experiment: Inhibition of Wnt/beta-catenin signaling in human SW480 cells assessed as downregulation of c-Myc protein expression at 5 uM after 18 hrs by Western blot method; format: cell-based; outline: as §3
Homo sapiens [19] = organism: Homo sapiens; experiment: Inhibition of Wnt/beta-catenin signaling in human HCT116 cells assessed as downregulation of cytosolic beta-catenin protein expression at 5 uM after 18 hrs by Western blot method; format: cell-based; outline: as §3
Homo sapiens [20] = organism: Homo sapiens; experiment: Inhibition of Wnt/beta-catenin signaling (unknown origin) expressed in HEK293 cells assessed as inhibition of Wnt3A-stimulated beta-catenin response transcription at 0.63 uM after 6 hrs by TOPflash dual luciferase reporter gene assay relative to control; format: cell-based; outline: as §4
HCT-116 [21] = experiment: Effect on ATP homeostasis in human HCT116 cells assessed as reduction in ATP level at 0.63 uM after 3 hrs in absence of glucose by ATP bioluminescent assay; format: ADME, cell-based; conditions: hct-116, 3 h
Homo sapiens [22] = organism: Homo sapiens; experiment: Inhibition of Wnt/beta-catenin signaling (unknown origin) expressed in HEK293 cells assessed as inhibition of Wnt3A-stimulated beta-catenin response transcription at 0.31 uM after 6 hrs by TOPflash dual luciferase reporter gene assay relative to control; format: cell-based
Outline: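 HEK293 cells stably carrying p8xTOPFlash and a Renilla luciferase control (pRL-TK), grown in MEM with 10% FBS and 1ug/mL puromycin. Cells were seeded at confluence, then given Wnt-3A conditioned medium (from L Wnt-3A cells) with compound (0.04 to 10μM) or DMSO for 6 h. Lysates were read by dual luciferase, with the Wnt3A + DMSO signal set as 100%.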

## Cc1ccc(S(=O)(=O)Nc2ccc(Cl)cc2C(=O)Nc2ccc([N+](=O)[O-])cc2Cl)cc1
Homo sapiens [1]
  Activity: 3
HCT-116 [2]
  IC50: < 250 nM
[3]
  IC50: 1500 nM

## CS(=O)(=O)Nc1ccccc1-c1nc2cc([N+](=O)[O-])ccc2[nH]1
Homo sapiens [1]
  Activity: 0
Homo sapiens [4]
  inhibition: 50%

## Oc1ccc(Cl)cc1-c1nc2ccccc2[nH]1
Homo sapiens [1]
  Activity: 0
[3]
  IC50: 2670 nM

## Oc1ccc(Cl)cc1-c1nc2cc(F)ccc2[nH]1
Homo sapiens [1]
  Activity: 0
[3]
  IC50: 7650 nM

## COc1ccc(O)c(-c2nc3cc([N+](=O)[O-])ccc3[nH]2)c1
Homo sapiens [1]
  Activity: 0
[3]
  IC50: 4190 nM

## N#CC(C#N)=NNc1ccc(OC(F)(F)F)cc1
HCT-116 [5]
  Activity: Toxic

## O=[N+]([O-])c1ccc2nc(-c3ccccc3O)[nH]c2c1
Homo sapiens [1]
  Activity: 0
[3]
  IC50: 4440 nM

## O=C(Nc1ccc([N+](=O)[O-])cc1Cl)c1cc(Cl)ccc1O [NICLOSAMIDE]
HEK293 (Homo sapiens)
  EC50: 56 nM
Homo sapiens [6]
  inhibition: Active
Homo sapiens [7]
  inhibition: Active
Homo sapiens [8]
  inhibition: Active
HCT-116 [9]
  Activity: Toxic
Homo sapiens [10]
  inhibition: Active
Homo sapiens [1]
  Activity: 5
Homo sapiens [11]
  inhibition: Active
Homo sapiens [12]
  inhibition: 40 to 50%
HCT-116 [2]
  IC50: 250 nM
  Activity: Dose-dependent effect
HCT-116 [13]
  Activity: > 80%
Homo sapiens [14]
  inhibition: Active
Homo sapiens [15]
  inhibition: Active
Homo sapiens [16]
  inhibition: Dose-dependent effect
[3]
  IC50: 120 to 280 nM
Homo sapiens [17]
  inhibition: Active
Homo sapiens [18]
  inhibition: Active
Homo sapiens [19]
  inhibition: Active

## O=[N+]([O-])c1ccc2[nH]c(-c3cc(F)ccc3O)nc2c1
HEK293 (Homo sapiens)
  EC50: > 5000 nM
Homo sapiens [6]
  inhibition: Active
Homo sapiens [20]
  inhibition: Active
Homo sapiens [7]
  inhibition: Active
Homo sapiens [8]
  inhibition: Active
HCT-116 [9]
  Activity: Non-Toxic
Homo sapiens [10]
  inhibition: Active
Homo sapiens [1]
  Activity: 2
Homo sapiens [11]
  inhibition: Active
HCT-116 [2]
  IC50: 6000 nM
  Activity: Dose-dependent effect
Homo sapiens [14]
  inhibition: Active
Homo sapiens [15]
  inhibition: Active
Homo sapiens [16]
  inhibition: Dose-dependent effect
[3]
  IC50: 620 to 1150 nM
Homo sapiens [17]
  inhibition: Active
Homo sapiens [18]
  inhibition: Active
Homo sapiens [19]
  inhibition: Active
HCT-116 [21]
  Activity: Non-Toxic

## Cc1ccc(S(=O)(=O)Nc2ccccc2-c2nc3cc(C(F)(F)F)ccc3[nH]2)cc1
Homo sapiens [1]
  Activity: 0
Homo sapiens [4]
  inhibition: 57%

## O=[N+]([O-])c1ccc2nc(-c3cc(Cl)ccc3O)[nH]c2c1
Homo sapiens [22]
  inhibition: 40%
HEK293 (Homo sapiens)
  EC50: 2900 nM
Homo sapiens [6]
  inhibition: Active
Homo sapiens [7]
  inhibition: Active
Homo sapiens [8]
  inhibition: Active
Homo sapiens [10]
  inhibition: Active
Homo sapiens [1]
  Activity: 3
Homo sapiens [11]
  inhibition: Active
Homo sapiens [14]
  inhibition: Active
Homo sapiens [15]
  inhibition: Active
Homo sapiens [16]
  inhibition: Dose-dependent effect
[3]
  IC50: 360 to 480 nM
Homo sapiens [17]
  inhibition: Active
Homo sapiens [18]
  inhibition: Active
Homo sapiens [19]
  inhibition: Active

## Cc1ccc(S(=O)(=O)Nc2ccc(Cl)cc2-c2nc3cc(C(F)(F)F)ccc3[nH]2)cc1
Homo sapiens [1]
  Activity: 0
[3]
  IC50: 3200 nM
